According to publication PMC5403476 (International Journal of Molecular Medicine, 2017):
Residues, ends and D or L forms follow the SMILES beside them.

Key:
Format in all cases: cell-based, human
EA.hy926 cells = assay: Cell viability by MTT assay; conditions: 62.5, 125 and 250 µM, up to 250 µM; presence or absence of Ang II (1 µM); 24 h
Summary of the method: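 EA.hy926 cells were grown in DMEM with 10% FBS, penicillin and streptomycin at 37°C in 5% CO2. Cells were treated with Ang II (1 µM) plus test compound (62.5, 125 or 250 µM) for 24 h at 37°C, then with MTT for 4 h. Plates were spun and formazan was dissolved in DMSO, read at 540 nm. Data are mean ± SD of at least 3 experiments, compared by unpaired t-test.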

[1] = tested on: NO production in Ang II-stimulated EA.hy926 cells; assay: NO production; conditions: Ang II alone (1 µM, 24 h), compared with the untreated cells
Summary of the method: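 EA.hy926 cells were incubated with test compound and Ang II for 24 h. Nitrite in the medium was taken as the NO indicator. Medium was mixed 1:1 with Griess reagent (1% sulfanilamide, 0.1% naphthylethylenediamine dihydrochloride in 2.5% phosphoric acid) for 10 min at room temperature and read at 540 nm, with fresh medium as blank. Data are mean ± SD, at least 3 experiments.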

[2] = tested on: JNK phosphorylation in EA.hy926 cells; assay: Phosphorylation of JNK by western blot; conditions: 30 min
Summary of the method: (§1)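 Ang II-stimulated EA.hy926 cells were lysed for 60 min in Tris/EDTA/NP-40 buffer with phosphatase and protease inhibitors, and protein was measured by BCA. Each lane took 40 µg protein on SDS-PAGE, transferred to nitrocellulose and blocked 2 h in 5% milk/TBS-T. Primary antibodies (1:1,000) were applied overnight at 4°C and secondaries at 1:3,000, with ECL detection and densitometry. Data are mean ± SD, at least 3 experiments.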

[3] = tested on: ET-1 expression in Ang II-stimulated EA.hy926 cells; assay: ET-1 expression by western blot; conditions: 24 h
Summary of the method: as §1

[4] = tested on: intracellular ROS in Ang II-stimulated EA.hy926 cells; assay: Intracellular ROS generation; conditions: Ang II alone (1 µM, 30 min), compared with the untreated cells
Summary of the method: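 Cells were seeded for 24 h, then pre-treated with test compound for 30 min. Ang II (1 µM) was added for a further 30 min at 37°C. Cells were loaded with 40 µM carboxy-DCFH-DA, and DCF fluorescence plus DAPI were imaged by fluorescence microscopy.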

[5] = tested on: ERK phosphorylation in EA.hy926 cells; assay: Phosphorylation of ERK by western blot; conditions: 30 min
Summary of the method: as §1

[6] = tested on: p38 MAPK phosphorylation in EA.hy926 cells; assay: Phosphorylation of p38 MAPK by western blot; conditions: 30 min
Summary of the method: as §1

[7] = tested on: iNOS expression in Ang II-stimulated EA.hy926 cells; assay: iNOS expression by western blot; conditions: 24 h
Summary of the method: as §1

Molecule | cytotoxic effect (MTT) (EA.hy926 cells) | NO generation, Ang II alone [1] | phosphorylated JNK, Ang II alone [2] | ET-1 expression, Ang II alone [3] | ROS fluorescence intensity, Ang II alone [4] | phosphorylated ERK, Ang II alone [5] | phosphorylated p38 MAPK, Ang II alone [6] | iNOS expression, Ang II alone [7]
CSCC[C@H](NC(=O)[C@@H](N)[C@@H](C)O)C(=O)N[C@@H](CCC(=O)O)C(=O)N1CCC[C@H]1C(=O)NCC(=O)N[C@@H](CCCCN)C(=O)N1CCC[C@H]1C(=O)O [purified peptide, Thr-Met-Glu-Pro-Gly-Lys-Pro] (H-TMEPGKP-OH) | No significant toxic effects |  |  |  |  |  |  | 
angiotensin II (DRVYIHPF; Angiotensin-2; UniProt P01019 25-32, looked up) [Ang II] |  | markedly induced NO generation | elevated | markedly increased | increased markedly | elevated | elevated | markedly increased
